The text below walks through data of ChEMBL document CHEMBL3997810, “A Novel Potent Anticancer Compound Optimized from a Natural Oridonin Scaffold Induces Apoptosis and Cell Cycle Arrest through the Mitochondrial Pathway” (J Med Chem, 2017).

By IC50 is commonly meant the midpoint of a concentration-inhibition curve.

The source made the active and inactive calls. The rule behind the calls is not given here.

For the first test, the system named is Bel-7402. Nature of the test: Antiproliferative activity against human Bel7402 cells after 72 hrs by MTT assay. It counts as functional, cell-based. The settings on record: Bel-7402, 72 h. A digest of the protocol:
(§1)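 MGC-803 and MCF-7 cells grown in DMEM (MCF-7 with 1× NEAA); Bel-7402 and K562 grown in RPMI 1640; all media with 10% FBS. Cells seeded at 3500/well, pre-incubated 24 h, then exposed to compounds in fresh medium (DMSO ≤0.25%) for 72 h at 37 °C. MTT read-out at 570 nm. Quadruplicate wells, repeated three times; means ± SD (n = 3).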
(Tetrazolium assays rely on reduction of a dye to a coloured formazan, in cell work by metabolically active cells.)
Consider `C=C1C(=O)[C@]23[C@H](OC(C)=O)[C@H]1CC[C@H]2[C@]12C=C[C@H](OC(C)=O)C(C)(C)[C@H]1[C@H](O)[C@]3(O)OC2`, for which the 50% inhibitory concentration (IC50) was 2.07 µM.
`C=C1C(=O)[C@@]23[C@@H]4OC(C)(C)O[C@@]25OC[C@]2(C=CCC(C)(C)[C@H]2[C@@H]5O)[C@@H]3CC[C@@H]14` gave a concentration for half-maximal inhibition (IC50) of 3.66 µM.
`C=C1C(=O)[C@@]23[C@@H]4OC(C)(C)O[C@@]25OC[C@]2([C@@H]6O[C@@H]6CC(C)(C)[C@H]2[C@@H]5O)[C@@H]3CC[C@@H]14`: 1.32 µM corresponded to half-maximal inhibition (IC50).

The subject of the next test is MCF7. Nature of the test: Antiproliferative activity against human MCF7 cells after 72 hrs by MTT assay. In kind it is functional, cell-based. Conditions: MCF7, 72 h. A digest of the protocol:
as §1
For the compound `C=C1C(=O)[C@]23[C@H](OC(C)=O)[C@H]1CC[C@H]2[C@]12C=C[C@H](OC(C)=O)C(C)(C)[C@H]1[C@H](O)[C@]3(O)OC2`, the midpoint of inhibition, the IC50, lay at 4.13 µM.
Still for that read-out and setting: for `C=C1C(=O)[C@@]23[C@@H]4OC(C)(C)O[C@@]25OC[C@]2(C=CCC(C)(C)[C@H]2[C@@H]5O)[C@@H]3CC[C@@H]14` the value was 1.49 µM.
Still for that read-out and setting: the same measure for `C=C1C(=O)[C@@]23[C@@H]4OC(C)(C)O[C@@]25OC[C@]2([C@@H]6O[C@@H]6CC(C)(C)[C@H]2[C@@H]5O)[C@@H]3CC[C@@H]14`: 1.58 µM.

For a further test, the system named is K562. Nature of the test: Antiproliferative activity against human K562 cells after 72 hrs by MTT assay. It counts as functional, cell-based. The settings on record: K562, 72 h. The procedure, abridged:
as §1
In turn, `C=C1C(=O)[C@]23[C@H](OC(C)=O)[C@H]1CC[C@H]2[C@]12C=C[C@H](OC(C)=O)C(C)(C)[C@H]1[C@H](O)[C@]3(O)OC2` registered an IC50 of 1.88 µM.
Still for that read-out and setting: the same measure for `C=C1C(=O)[C@@]23[C@@H]4OC(C)(C)O[C@@]25OC[C@]2(C=CCC(C)(C)[C@H]2[C@@H]5O)[C@@H]3CC[C@@H]14`: 7.98 µM.
In turn, `C=C1C(=O)[C@@]23[C@@H]4OC(C)(C)O[C@@]25OC[C@]2([C@@H]6O[C@@H]6CC(C)(C)[C@H]2[C@@H]5O)[C@@H]3CC[C@@H]14` returned a concentration for half-maximal inhibition (IC50) of 1.66 µM.

A further test concerns MGC-803. Nature of the test: Antiproliferative activity against human MGC803 cells after 72 hrs by MTT assay. It counts as functional, cell-based. The settings on record: MGC-803, 72 h. A digest of the protocol:
as §1
With `C=C1C(=O)[C@]23[C@H](OC(C)=O)[C@H]1CC[C@H]2[C@]12C=C[C@H](OC(C)=O)C(C)(C)[C@H]1[C@H](O)[C@]3(O)OC2`, inhibition was half-maximal at 3.09 µM (IC50).
`C=C1C(=O)[C@@]23[C@@H]4OC(C)(C)O[C@@]25OC[C@]2(C=CCC(C)(C)[C@H]2[C@@H]5O)[C@@H]3CC[C@@H]14` came in with a concentration for half-maximal inhibition (IC50) of 3.61 µM.
The same measure, in the same setting: the same measure for `C=C1C(=O)[C@@]23[C@@H]4OC(C)(C)O[C@@]25OC[C@]2([C@@H]6O[C@@H]6CC(C)(C)[C@H]2[C@@H]5O)[C@@H]3CC[C@@H]14`: 1.42 µM.

Another test concerns Bel-7402. Nature of the test: Antiproliferative activity against human Bel7402 cells at 1 uM after 72 hrs by MTT assay. In kind it is functional, cell-based.
Conditions: not given
As for `C=C1C(=O)[C@]23[C@H](OC(C)=O)[C@H]1CC[C@H]2[C@]12C=C[C@H](OC(C)=O)C(C)(C)[C@H]1[C@H](O)[C@]3(O)OC2`, the result was Active.
In the case of `C=C1C(=O)[C@@]23[C@@H]4OC(C)(C)O[C@@]25OC[C@]2(C=CCC(C)(C)[C@H]2[C@@H]5O)[C@@H]3CC[C@@H]14`, the result was Active.
As for `C=C1C(=O)[C@@]23[C@@H]4OC(C)(C)O[C@@]25OC[C@]2([C@@H]6O[C@@H]6CC(C)(C)[C@H]2[C@@H]5O)[C@@H]3CC[C@@H]14`, the result was Active.
`C=C1C(=O)[C@@]23[C@@H]4OC(C)(C)O[C@@]25OC[C@]2([C@@H](OS(C)(=O)=O)CCC(C)(C)[C@H]2[C@@H]5O)[C@@H]3CC[C@@H]14`: the result was Active.

The subject of a further test is MCF7. The test can be described thus: Antitumor activity against human MCF7 cells xenografted in Balb/c nude mouse assessed as tumor growth inhibition at 20 mg/kg/day, iv for 4 weeks relative to control. In kind it is functional. The settings on record: 672 h, read-out: TGI. The procedure, abridged:
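Six-week-old male BALB/c nude mice received 1 × 10^6 MCF-7 cells subcutaneously in the right flank. After 7 d of tumor growth, mice were randomized into groups of six. Dosing was 20 mg/kg iv once daily for 28 days in 10% DMF/2% poloxamer/88% saline. Tumor volume (L × W²/2) and body weight were recorded every 2 days. Inhibition = (1 − mean treated/control tumor weight) × 100%.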
Background: In xenograft studies the graft and the host belong to different species.
Turning to `O=P1(N(CCCl)CCCl)NCCCO1` (configuration not stated) [CYCLOPHOSPHAMIDE ANHYDROUS], the inhibition in vivo at 20 mg/kg/day worked out at 64.6%.
